What is called MIC is the smallest concentration in the dilution series that meets the test's criterion for growth inhibition. In general, IC50 refers to the concentration at which inhibition is half-maximal.

The source of these data is ChEMBL document CHEMBL3797058, “Sorazolons, Carbazole Alkaloids from Sorangium cellulosum Strain Soce375” (J Nat Prod, 2016).

For one experiment, the system named is Mucor hiemalis. Kind of experiment: Antimicrobial activity against Mucor hiemalis DSM 2656 by serial dilution method. In kind it is functional. Put shortly:
(§1)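 MIC by serial dilution (150 μL) in 96-well tissue-culture plates; 20 μL aliquots of compound at 1 mg/mL tested; methanol as negative control.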

The subject of the next experiment is Staphylococcus aureus. The experiment in a line: Antimicrobial activity against Staphylococcus aureus Newman by serial dilution method. In kind it is functional. Put shortly:
as §1

Experiment [1] concerns Mycolicibacterium smegmatis. Kind of experiment: Antimicrobial activity against Mycobacterium smegmatis ATCC 700084 by serial dilution method. In kind it is functional, organism-based. Put shortly:
as §1

Experiment [2] relates to Escherichia coli. Kind of experiment: Antimicrobial activity against Escherichia coli TolC by serial dilution method. In kind it is functional. Put shortly:
as §1

In experiment [3] the test system is Escherichia coli. Kind of experiment: Antimicrobial activity against Escherichia coli DSM 1116 by serial dilution method. The class given is functional, organism-based. Put shortly:
as §1

The next experiment relates to Candida albicans. The experiment in a line: Antimicrobial activity against Candida albicans DSM 1665 by serial dilution method. In kind it is functional, organism-based. Put shortly:
as §1

A further experiment has as its system Wickerhamomyces anomalus. Kind of experiment: Antimicrobial activity against Wickerhamomyces anomalus DSM 6766 by serial dilution method. In kind it is functional, organism-based. The procedure, abridged:
as §1

In the next experiment the test system is L929. Kind of experiment: Cytotoxicity against mouse L929 cells. In kind it is cell-based. Put shortly: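 Mouse fibroblast L929 cells exposed to 3.0 μL of each compound; MIC determined by serial dilution (60 μL) in 96-well tissue-culture plates.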
For another experiment, the system named is Pseudomonas aeruginosa. The experiment in a line: Antimicrobial activity against Pseudomonas aeruginosa PA14 by serial dilution method. The class given is functional. The procedure, abridged: as §1
The next experiment relates to Bacillus subtilis. The experiment in a line: Antimicrobial activity against Bacillus subtilis DSM 10 by serial dilution method. The class given is functional. The procedure, abridged: as §1
In a further experiment the test system is Micrococcus luteus. The experiment in a line: Antimicrobial activity against Micrococcus luteus DSM 1790 by serial dilution method. The class given is functional. Put shortly: as §1
Where [4] appears, read: Mus musculus, L929, read-out: IC50.

Structures are written as SMILES. Values after ≈ are worked out from the molar mass of the structure shown. Active and inactive are the calls of the source.

Take `C[C@@]1(O)C(=O)C(=O)c2c([nH]c3ccccc23)[C@@]1(C)O`: the MIC entry (in the experiment on Mucor hiemalis; with Staphylococcus aureus; in experiment [1]; with Escherichia coli [2]; with Escherichia coli [3]; in the experiment with Candida albicans) was “inactive” throughout. Further, the MIC result in the experiment on Wickerhamomyces anomalus, in the experiment on Pseudomonas aeruginosa, with Bacillus subtilis and in the experiment with Micrococcus luteus was “inactive” each time. In the experiment on L929 (l929), the IC50 entry was “Not Active”.

In the case of `Cc1c(O)c(-c2c(O)c(C)c(C)c3[nH]c4ccccc4c23)c2c([nH]c3ccccc32)c1C`, the MIC against Mucor hiemalis worked out at 67 µg/mL (≈ 159 µM); in the experiment on Staphylococcus aureus it was 16.6 µg/mL (≈ 39.5 µM); with Escherichia coli [2], 33.3 µg/mL (≈ 79.2 µM); in the experiment with Bacillus subtilis, 16.6 µg/mL (≈ 39.5 µM); against Micrococcus luteus it was 16.6 µg/mL (≈ 39.5 µM). The MIC result (in experiment [1]; in the experiment on Escherichia coli [3]; in the experiment on Candida albicans; in the experiment with Wickerhamomyces anomalus; in the experiment with Pseudomonas aeruginosa) was “inactive” each time. The concentration for half-maximal inhibition (IC50) with L929 (setting [4]) was 4.99 µM.

Regarding `CO[C@]1(C)c2[nH]c3ccccc3c2CC(=O)[C@@]1(C)O`, the MIC entry (in the experiment on Mucor hiemalis; in the experiment on Staphylococcus aureus; in experiment [1]; with Escherichia coli [2]; in the experiment with Escherichia coli [3]; with Candida albicans) was “inactive” in each case. In addition, the MIC result in the experiment on Wickerhamomyces anomalus, with Pseudomonas aeruginosa, with Bacillus subtilis and in the experiment on Micrococcus luteus was “inactive” in each case. For the same molecule, the IC50 result with L929 (l929) is “Not Active”.

For the molecule `C=C1c2[nH]c3ccccc3c2C[C@@H](O)[C@@]1(C)O`, the MIC entry (with Mucor hiemalis; in the experiment with Staphylococcus aureus; in experiment [1]; in the experiment on Escherichia coli [2]; with Escherichia coli [3]; with Candida albicans) was “inactive” each time. The MIC entry in the experiment with Wickerhamomyces anomalus, in the experiment on Pseudomonas aeruginosa, in the experiment on Bacillus subtilis and in the experiment on Micrococcus luteus was “inactive” in each case. Also, in the experiment on L929 (l929), the IC50 result is “Not Active”.

In the case of `C[C@@]1(O)C(=O)Cc2c([nH]c3ccccc23)[C@@]1(C)O`, the MIC result (in the experiment on Mucor hiemalis; in the experiment with Staphylococcus aureus; in [1]; in the experiment on Escherichia coli [2]; with Escherichia coli [3]; in the experiment with Candida albicans) was “inactive” in each case. Moreover, the MIC result with Wickerhamomyces anomalus, with Pseudomonas aeruginosa, with Bacillus subtilis and with Micrococcus luteus was “inactive” each time. Also, the IC50 entry in the experiment with L929 (l929) is given as “Not Active”.

As for `C[C@@]1(O)C(=O)[C@H]([C@H]2C(=O)[C@@](C)(O)[C@](C)(O)c3[nH]c4ccccc4c32)c2c([nH]c3ccccc23)[C@@]1(C)O`, the MIC result (in the experiment on Mucor hiemalis; in the experiment with Staphylococcus aureus; in [1]; in the experiment with Escherichia coli [2]; in the experiment with Escherichia coli [3]; in the experiment with Candida albicans) was “inactive” in each case. Also, the MIC entry in the experiment with Wickerhamomyces anomalus, in the experiment on Pseudomonas aeruginosa, with Bacillus subtilis and with Micrococcus luteus was “inactive” throughout. Also, in the experiment with L929 (l929), the half-maximal inhibitory concentration (IC50) entry is “Not Active”.

Consider `CO[C@]1(C)c2[nH]c3ccccc3c2C(=O)C(=O)[C@@]1(C)O`, for which the MIC result (in the experiment with Mucor hiemalis; in experiment [1]; in the experiment with Escherichia coli [2]; in the experiment on Escherichia coli [3]; in the experiment with Candida albicans; in the experiment on Wickerhamomyces anomalus) was “inactive” in each case. Also, in the experiment with Pseudomonas aeruginosa, the MIC entry was “inactive”. In addition, the MIC stood at 16.6 µg/mL (≈ 60.7 µM) against Staphylococcus aureus, 8.3 µg/mL (≈ 30.4 µM) against Bacillus subtilis and 16.6 µg/mL (≈ 60.7 µM) with Micrococcus luteus. For the same molecule, in the experiment with L929 (setting [4]), the half-maximal inhibitory concentration (IC50) was 76.8 µM.

As for `Cc1ccc2c([nH]c3ccccc32)c1C=O`, the MIC entry (with Mucor hiemalis; in the experiment with Staphylococcus aureus; in experiment [1]; in the experiment with Escherichia coli [2]; with Escherichia coli [3]; in the experiment with Candida albicans) was “inactive” throughout. For the same molecule, the MIC result in the experiment on Wickerhamomyces anomalus, with Pseudomonas aeruginosa, in the experiment with Bacillus subtilis and in the experiment with Micrococcus luteus was “inactive” each time. Besides, the IC50 entry with L929 (l929) was “Not Active”.

For the molecule `Cc1c(O)cc2c([nH]c3ccccc32)c1C`, the MIC entry (in the experiment on Mucor hiemalis; in experiment [1]; with Escherichia coli [3]; in the experiment with Candida albicans; in the experiment on Wickerhamomyces anomalus; in the experiment on Pseudomonas aeruginosa) was “inactive” each time. Besides, the MIC is 33.3 µg/mL (≈ 158 µM) with Staphylococcus aureus, 67 µg/mL (≈ 317 µM) in the experiment on Escherichia coli [2], 16.6 µg/mL (≈ 78.6 µM) in the experiment with Bacillus subtilis and 33.3 µg/mL (≈ 158 µM) in the experiment on Micrococcus luteus. In the experiment on L929 (setting [4]), the IC50 amounted to 85.2 µM.
